Assay results published in ChEMBL document CHEMBL1129788, “Synthesis and biological activity of 3- and 5-amino derivatives of pyridine-2-carboxaldehyde thiosemicarbazone” (J Med Chem, 1996).

Experiments:
Mus musculus [1] = assay: T/C(100) represents the ratio of the survival time of treated to control animals x 100(daily dosage 60 mg/kg); format: functional
[2] = biological target: T1, Ribonucleoside-diphosphate reductase subunit M2 (Homo sapiens, UniProt P31350); assay: Inhibitory activity against CDP reductase.
T1 sequence (P31350 whole entry): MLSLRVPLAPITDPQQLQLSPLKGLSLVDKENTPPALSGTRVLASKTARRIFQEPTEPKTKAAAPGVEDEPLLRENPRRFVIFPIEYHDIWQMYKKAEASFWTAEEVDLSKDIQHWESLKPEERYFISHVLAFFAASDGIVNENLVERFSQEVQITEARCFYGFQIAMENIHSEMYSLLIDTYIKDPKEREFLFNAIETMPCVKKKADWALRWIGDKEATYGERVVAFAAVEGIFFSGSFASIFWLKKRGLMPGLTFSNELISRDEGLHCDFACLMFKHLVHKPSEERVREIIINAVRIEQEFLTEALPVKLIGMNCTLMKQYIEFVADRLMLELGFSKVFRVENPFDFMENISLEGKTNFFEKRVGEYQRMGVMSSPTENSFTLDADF
Summary of the method: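 Ribonucleoside diphosphate reductase prepared as non-heme iron and effector-binding subunits. IC50 is 50% inhibition, the mean of two separate determinations.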

Mus musculus [3] = organism: Mus musculus; assay: Long time survivors(out of 5) are the number of mice that survived for > 60 days relative to the total number of treated mice; format: functional
Mus musculus [4] = assay: Average change in body weight from onset to termination of therapy(daily dosage 40 mg/kg); format: functional
Mus musculus [5] = assay: Average survival time includes only those mice that died prior to day 60(daily dosage 40 mg/kg); format: functional
L1210 = assay: Compound was tested for inhibition of L1210 cells growth in culture.; format: functional, cell-based; details: Mus musculus
Summary of the method: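 L1210 cells seeded at 2000/well; test agents added 24 h later at various concentrations (at least five per agent). Growth read colorimetrically after adding phenazine methosulfate, with 2-3 h incubation at 37 °C and reading at 492 nm. IC50 is the concentration giving 50% growth inhibition.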

Mus musculus [6] = assay: Average survival time includes only those mice that died prior to day 60(daily dosage 40 mg/kg)
Mus musculus [7] = assay: T/C(100) represents the ratio of the survival time of treated to control animals x 100(daily dosage 40 mg/kg); format: functional
Mus musculus [8] = assay: T/C(100) represents the ratio of the survival time of treated to control animals x 100(daily dosage 80 mg/kg); format: functional
Mus musculus [9] = assay: Average survival time includes only those mice that died prior to day 80(daily dosage 40 mg/kg); format: functional
Mus musculus [10] = assay: Average survival time includes only those mice that died prior to day 60(daily dosage 80 mg/kg)
Mus musculus [11] = assay: Average survival time includes only those mice that died prior to day 60(daily dosage 60 mg/kg)
[12] = dose 60 mg/kg, in the assay text read “daily dosage 60 mg/kg” for “daily dosage 40 mg/kg”
[13] = dose 80 mg/kg, in the assay text read “daily dosage 80 mg/kg” for “daily dosage 40 mg/kg”

Compound	T/C (Mus musculus [1])	IC50 [2] [nM]	Survivors (Mus musculus [3])	Weight (Mus musculus [4]; [12]) [%]	Average survival (Mus musculus [5]) [days]	IC50 (L1210) [nM]	Average survival (Mus musculus [6]) [days]	T/C (Mus musculus [7])	Weight (Mus musculus [4]; dose 40 mg/kg) [%]	T/C (Mus musculus [8])	Average survival (Mus musculus [9]) [days]	Weight (Mus musculus [4]; [13]) [%]	Average survival (Mus musculus [10]) [days]	Average survival (Mus musculus [11]) [days]
CNc1ccc(/C=N/N=C(/N)S)nc1	223	1300	0	-4.4	17.8	2400								
CCCCNc1ccc(/C=N/N=C(/N)S)nc1		2500	0			7800	9.2	115	-4					
C=CCNc1ccc(/C=N/N=C(/N)S)nc1	215	1400	0		17.2	4400								
N/C(S)=N/N=C/c1cc(CN2CCOCC2)c(N)cn1		11000	0			> 10000	10	125	-3.5					
NCc1ccc(/C=N/N=C(/N)S)nc1		2500	1			2100				168	13.4	-2.4		
CCNc1ccc(/C=N/N=C(/N)S)nc1		1000	0			3400				204		-3.4	16.3	
N/C(S)=N/N=C/c1ncc(N)cc1N	135	9000	2	-17.1	10.8	1100								
CCCNc1ccc(/C=N/N=C(/N)S)nc1	146	1400	0	-5.2		5100								11.7
CNc1cccnc1/C=N/N=C(/N)S		1000	0			1500	11.8	148	-2.9					
C=CCNc1cccnc1/C=N/N=C(/N)S		1700	0			> 10000				126		-2.6	10.1	
